Type in all cases: ADME, organism-based
Data set [1] can be described thus: Tmax in HIV-infected patient at 480 mg/m2, po administered every 12 hrs for 6 weeks co-administered with 120 mg/m2 of ritonavir and saquinavir. As to conditions: human, in vivo. Put shortly: (§1)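 Step 2 SQV 750 mg/m2 q12h was added by week 4 when LPV IQ was <15. A second 12-h intensive PK study ran after 2 weeks of SQV plus LPV/r (week 6), with plasma predose and at 1, 2, 3, 6 and 12 h. HPLC-UV at 212 nm (LPV 0.100–40, SQV 0.050–20 μg/ml). Noncompartmental AUC, Cmax, Tmax and C12h.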

Data set [2] in a line: Cmax in HIV-infected patient at 480 mg/m2, po administered every 12 hrs for 6 weeks co-administered with 120 mg/m2 of ritonavir and saquinavir. As to conditions: human, in vivo. Also on record: route oral. Put shortly: as §1
Data set [3] in a line: AUC in HIV-infected patient at 480 mg/m2, po administered every 12 hrs for 6 weeks co-administered with 120 mg/m2 of ritonavir and saquinavir. As to conditions: human, plasma. Put shortly:
as §1

Data set [4] in a line: Plasma concentration in HIV-infected patient at 480 mg/m2, po administered every 12 hrs for 6 weeks co-administered with 120 mg/m2 of ritonavir and saquinavir measured 12 hrs after last dose. As to conditions: human. The gist of the method:
as §1

The nature of data set [5]: Cmax in HIV-infected patient at 400 mg/m2, po administered every 12 hrs for 2 weeks co-administered with 120 mg/m2 of ritonavir. Details: route oral. As to conditions: human, in vivo, in the assay text read “100 mg/m2 of ritonavir” for “120 mg/m2 of ritonavir”. The gist of the method:
(§2)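 Treatment-experienced HIV-infected children and adolescents. Without NNRTI: LPV/r 400/100 mg/m2 q12h. With NNRTI: 480/120 mg/m2 q12h. Given as gel capsule or liquid. After 2 weeks, a 12-h intensive PK study followed an observed dose, no standardized meal. Plasma (EDTA) was drawn predose and at 1, 2, 3, 6 and 12 h. LPV was measured by HPLC-UV at 212 nm (range 0.100–40 μg/ml). Noncompartmental AUC, Cmax, Tmax, C12h and CL/F.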

The nature of data set [6]: Clearance in HIV-infected patient at 400 mg/m2, po administered every 12 hrs for 2 weeks co-administered with 120 mg/m2 of ritonavir. As to conditions: human, in vivo, in the assay text read “100 mg/m2 of ritonavir” for “120 mg/m2 of ritonavir”. Put shortly: as §2
Data set [7] in a line: AUC in HIV-infected patient at 400 mg/m2, po administered every 12 hrs for 2 weeks co-administered with 120 mg/m2 of ritonavir. As to conditions: human, plasma, in the assay text read “100 mg/m2 of ritonavir” for “120 mg/m2 of ritonavir”. Put shortly: as §2
Data set [8] is described as follows: Tmax in HIV-infected patient at 400 mg/m2, po administered every 12 hrs for 2 weeks co-administered with 120 mg/m2 of ritonavir. As to conditions: human, in vivo, in the assay text read “100 mg/m2 of ritonavir” for “120 mg/m2 of ritonavir”. The gist of the method:
as §2

The nature of data set [9]: Plasma concentration in HIV-infected patient at 400 mg/m2, po administered every 12 hrs for 2 weeks co-administered with 120 mg/m2 of ritonavir measured 12 hrs after last dose. As to conditions: human, in the assay text read “100 mg/m2 of ritonavir” for “120 mg/m2 of ritonavir”. Put shortly: as §2

The Tmax is the time at which the peak concentration occurs. The Cmax is the maximum level reached in the sampled fluid or tissue. One may read the AUC as the area under the concentration-time curve, a measure of exposure. For `CC(C)(C)NC(=O)[C@@H]1C[C@@H]2CCCC[C@@H]2CN1C[C@@H](O)[C@H](Cc1ccccc1)NC(=O)[C@H](CC(N)=O)NC(=O)c1ccc2ccccc2n1`, the Tmax in [1] was determined as 3 h. Further, the maximum concentration (Cmax) in data set [2] worked out at 3600 ng/mL. The AUC in data set [3] amounted to 33700 ng·h/mL. The concentration at 12 h in [4] came to 1820 ng/mL.

One may read the CL/F as clearance divided by bioavailability, as obtained after extravascular dosing. On to `Cc1cccc(C)c1OCC(=O)N[C@@H](Cc1ccccc1)[C@@H](O)C[C@H](Cc1ccccc1)NC(=O)[C@H](C(C)C)N1CCCNC1=O` [LOPINAVIR], for which the Cmax in data set [5] turned out to be 17200 ng/mL. Further, the CL/F in data set [6] is 43 mL/min. The area under the curve (AUC) in [7] stood at 157000 ng·h/mL. The Tmax in data set [8] stood at 3 h. In data set [9], the concentration at 12 h was determined as 8800 ng/mL.

(Values after ChEMBL document CHEMBL1687709 (Antimicrob Agents Chemother, 2008).)
